From ChEMBL document CHEMBL1125422, “Low molecular weight proteins as carriers for renal drug targeting. Preparation of drug-protein conjugates and drug-spacer derivatives and their catabolism in renal cortex homogenates and lysosomal lysates” (J Med Chem, 1992) come the findings set out here.

Values joined by “and” are separate entries in the source; they are usually repeats but may differ in a detail not shown here. Equal entries are not always repeated. Square brackets hold non-standard residues; d marks the D form. Peptide text beside a SMILES is read from it. * marks the point of attachment. ξ: configuration not given here. βNA = c1ccc2cc(N*)ccc2c1; Cbz = O=C(OCc1ccccc1)*; ξP = O=C(O)C1CCCN1

The species entered for data set [1] is Rattus norvegicus. Description: (§1) Lysozyme-conjugated prodrugs: in vitro stability at pH 7.4. It counts as functional. The essentials:
(§2)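 Conjugate incubated 24 h in pH 5.0 buffer, pH 7.4 buffer, or plasma buffered at pH 7.4. Samples were deproteinized with ACN, MeOH or 2 N HCl, centrifuged, and analyzed by RP-HPLC against an internal standard. Release is % parent drug = parent/(parent + derivative) from IS-normalized peak-area ratios, mean of at least two separate incubations.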

For data set [2], the species on record is Rattus norvegicus. Description: (§3) Lysozyme-conjugated prodrugs: in vitro stability at pH 5. It counts as functional. In short, it runs like this: as §2
Data set [3] is filed under the species Rattus norvegicus. Described as §1. The format is functional. The essentials:
as §2
This is another data set of the same source.

For data set [4], the species on record is Rattus norvegicus. Described as §3. The format is ADME. The essentials: as §2
The species entered for data set [5] is Rattus norvegicus. The description is as §1. The format is functional. In short, it runs like this: as §2
The source holds these as a separate data set.

Data set [6] is filed under the species Rattus norvegicus. The data set is described as §3. The format is functional. In short, it runs like this: as §2
This is another data set of the same source.

The species named for data set [7] is Rattus norvegicus. Described as §1. The format is functional. The essentials:
as §2
The source holds these as a separate data set.

`COc1ccc2c(c1)c(CC(=O)N[C@@H](Cc1ccccc1)C(=O)O)c(C)n2C(=O)c1ccc(Cl)cc1`: the Drug release in the data set filed under Rattus norvegicus [1], in the data set filed under Rattus norvegicus [2], in the data set filed under Rattus norvegicus [3] and in the data set filed under Rattus norvegicus [4] was 0% throughout.
`NCCCC[C@H](NC(=O)c1ccccc1)C(=O)O`: the Drug release in the data set listed under Rattus norvegicus [1], in the data set filed under Rattus norvegicus [2], in the data set filed under Rattus norvegicus [3] and in the data set filed under Rattus norvegicus [4] was 0% throughout.
Consider `COc1ccc2cc(C(C)C(=O)N[C@@H](CC(C)C)C(=O)O)ccc2c1` (some centres undefined), for which the Drug release in the data set filed under Rattus norvegicus [1], in the data set filed under Rattus norvegicus [2], in the data set filed under Rattus norvegicus [3] and in the data set listed under Rattus norvegicus [4] was 0% each time.
`O=C(O)CNC(=O)c1ccccc1` [HIPPURIC ACID]: the Drug release in the data set listed under Rattus norvegicus [1], in the data set filed under Rattus norvegicus [2], in the data set listed under Rattus norvegicus [3] and in the data set filed under Rattus norvegicus [4] was 0% each time.
In the case of `O=C(N[C@@H](Cc1ccc(O)cc1)C(=O)O)c1ccccc1`, the Drug release in the data set filed under Rattus norvegicus [1], in the data set filed under Rattus norvegicus [2], in the data set filed under Rattus norvegicus [3] and in the data set filed under Rattus norvegicus [4] was 0% throughout.
As to `COc1ccc2c(c1)c(CC(=O)N[C@@H](CCC(=O)O)C(=O)O)c(C)n2C(=O)c1ccc(Cl)cc1`, the Drug release in the data set filed under Rattus norvegicus [1], in the data set filed under Rattus norvegicus [2], in the data set filed under Rattus norvegicus [3] and in the data set listed under Rattus norvegicus [4] was 0% each time.
Consider `Cc1cc(NS(=O)(=O)c2ccc(NC(=O)CC3=CC(=O)OC3=O)cc2)no1`, for which the Drug release is 8% in the data set listed under Rattus norvegicus [1]; 7% in the data set listed under Rattus norvegicus [5]; 84% in the data set listed under Rattus norvegicus [6]; 84% in the data set listed under Rattus norvegicus [2]; 8% in the data set listed under Rattus norvegicus [7]; 15% and 7% in the data set listed under Rattus norvegicus [3]. Further, the Drug release in the data set listed under Rattus norvegicus [4] is 100% and 80%.
For `COc1ccc2cc(C(C)C(=O)O[C@@H](C)C(=O)O)ccc2c1` (stereo in doubt), the Drug release in the data set filed under Rattus norvegicus [5] came out at 6.8%; in the data set listed under Rattus norvegicus [6], 2%; in the data set listed under Rattus norvegicus [2] it was 2%; in the data set listed under Rattus norvegicus [3], 6.9%; in the data set filed under Rattus norvegicus [4], 1.1%.
For the compound `COc1ccc2cc(C(C)C(=O)N[C@@H](Cc3c[nH]c4ccccc34)C(=O)O)ccc2c1` (some centres undefined), the Drug release in the data set filed under Rattus norvegicus [1], in the data set listed under Rattus norvegicus [2], in the data set listed under Rattus norvegicus [3] and in the data set listed under Rattus norvegicus [4] was 0% each time.
With `COc1ccc2cc(C(C)C(=O)O[C@@H](C)C(=O)O)ccc2c1` (stereo in doubt; 1r), the Drug release in the data set filed under Rattus norvegicus [1] was determined as 15%; in the data set listed under Rattus norvegicus [5], 13%; in the data set listed under Rattus norvegicus [6], 100%; in the data set filed under Rattus norvegicus [2], 100%; in the data set listed under Rattus norvegicus [7], 3%; in the data set listed under Rattus norvegicus [3], 1.4%. Besides, in the data set filed under Rattus norvegicus [4], the Drug release is given as 0.6%.
Consider `COc1ccc2cc(C(C)C(=O)NCC(=O)O)ccc2c1` (centres undefined), for which the Drug release in the data set filed under Rattus norvegicus [1], in the data set listed under Rattus norvegicus [2], in the data set filed under Rattus norvegicus [3] and in the data set filed under Rattus norvegicus [4] was 0% each time.
Turning to `COc1ccc2c(c1)c(CC(=O)NCC(=O)O)c(C)n2C(=O)c1ccc(Cl)cc1`, the Drug release in the data set listed under Rattus norvegicus [1], in the data set filed under Rattus norvegicus [2], in the data set filed under Rattus norvegicus [3] and in the data set listed under Rattus norvegicus [4] was 0% throughout.
As for `N=C(N)NCCC[C@H](NC(=O)c1ccccc1)C(=O)O`, the Drug release in the data set listed under Rattus norvegicus [1], in the data set filed under Rattus norvegicus [2], in the data set listed under Rattus norvegicus [3] and in the data set listed under Rattus norvegicus [4] was 0% throughout.
`C[C@H](NC(=O)OCc1ccccc1)C(=O)N1CCC[C@H]1C(=O)N[C@@H](Cc1ccccc1)C(=O)O` (Cbz-Ala-Pro-Phe-OH): the Drug release in the data set listed under Rattus norvegicus [1] was 96%; in the data set listed under Rattus norvegicus [2], 0%; in the data set filed under Rattus norvegicus [3] it was 0%; in the data set listed under Rattus norvegicus [4], 0%.
Regarding `COc1ccc2cc(C(C)C(=O)N[C@@H](CCCN=C(N)N)C(=O)O)ccc2c1` (some centres undefined), the Drug release in the data set listed under Rattus norvegicus [1], in the data set listed under Rattus norvegicus [2], in the data set listed under Rattus norvegicus [3] and in the data set filed under Rattus norvegicus [4] was 0% each time.
As to `COc1ccc2cc(C(C)C(=O)N[C@@H](Cc3ccccc3)C(=O)O)ccc2c1` (some centres undefined), the Drug release in the data set filed under Rattus norvegicus [1], in the data set listed under Rattus norvegicus [2], in the data set listed under Rattus norvegicus [3] and in the data set filed under Rattus norvegicus [4] was 0% each time.
In the case of `NCC(=O)N[C@@H](Cc1ccccc1)C(=O)Nc1ccc2ccccc2c1` (H-Gly-Phe-βNA), the Drug release in the data set filed under Rattus norvegicus [1] came to 100%; in the data set filed under Rattus norvegicus [6] it was 100%; in the data set listed under Rattus norvegicus [2], 100%; in the data set listed under Rattus norvegicus [7], 100%; in the data set listed under Rattus norvegicus [3], 0%; in the data set filed under Rattus norvegicus [4] it was 0%.
Consider `COc1ccc2c(c1)c(CC(=O)N[C@@H](Cc1c[nH]c3ccccc13)C(=O)O)c(C)n2C(=O)c1ccc(Cl)cc1`, for which the Drug release in the data set filed under Rattus norvegicus [1], in the data set listed under Rattus norvegicus [2], in the data set listed under Rattus norvegicus [3] and in the data set listed under Rattus norvegicus [4] was 0% throughout.
As to `CC(C)C[C@H](N)C(=O)Nc1nc2nc(N)nc(N)c2nc1-c1ccccc1`, the Drug release in the data set listed under Rattus norvegicus [1] is <5%; in the data set filed under Rattus norvegicus [2], <5%; in the data set listed under Rattus norvegicus [3], 0%; in the data set filed under Rattus norvegicus [4] it was 0%.
`COc1ccc2cc(C(C)C(=O)N[C@@H](CC(C)C)C(=O)NCC(=O)NCC(=O)O)ccc2c1` (stereo in doubt; 1o): the Drug release in the data set listed under Rattus norvegicus [1], in the data set listed under Rattus norvegicus [2], in the data set filed under Rattus norvegicus [3] and in the data set filed under Rattus norvegicus [4] was 0% each time.
With `COc1ccc2cc(C(C)C(=O)N[C@@H](CCC(=O)O)C(=O)O)ccc2c1` (some centres undefined), the Drug release in the data set filed under Rattus norvegicus [1], in the data set listed under Rattus norvegicus [2], in the data set filed under Rattus norvegicus [3] and in the data set listed under Rattus norvegicus [4] was 0% each time.
With `CC(C)C[C@H](N)C(=O)Nc1nc(N)nc2nc(N)c(-c3ccccc3)nc12`, the Drug release in the data set filed under Rattus norvegicus [1], in the data set listed under Rattus norvegicus [2], in the data set listed under Rattus norvegicus [3] and in the data set listed under Rattus norvegicus [4] was 0% in each case.
Consider `O=C(N[C@@H](Cc1ccccc1)C(=O)O)c1ccccc1`, for which the Drug release in the data set listed under Rattus norvegicus [1], in the data set listed under Rattus norvegicus [2], in the data set filed under Rattus norvegicus [3] and in the data set listed under Rattus norvegicus [4] was 0% in each case.
In the case of `COc1ccc2cc(C(C)C(=O)N[C@@H](Cc3ccc(O)cc3)C(=O)O)ccc2c1` (some centres undefined), the Drug release in the data set filed under Rattus norvegicus [1], in the data set listed under Rattus norvegicus [2], in the data set filed under Rattus norvegicus [3] and in the data set listed under Rattus norvegicus [4] was 0% each time.
On to `COc1ccc2cc(C(C)C(=O)N[C@@H](Cc3ccc(O)cc3)C(=O)NCC(=O)NCC(=O)O)ccc2c1` (stereo in doubt; 1p), for which the Drug release in the data set listed under Rattus norvegicus [1], in the data set filed under Rattus norvegicus [2], in the data set filed under Rattus norvegicus [3] and in the data set listed under Rattus norvegicus [4] was 0% in each case.
On to `O=C(N[C@@H](Cc1c[nH]c2ccccc12)C(=O)O)c1ccccc1`, for which the Drug release in the data set filed under Rattus norvegicus [1], in the data set listed under Rattus norvegicus [2], in the data set filed under Rattus norvegicus [3] and in the data set listed under Rattus norvegicus [4] was 0% each time.
As to `COc1ccc2c(c1)c(CC(=O)NCCCC[C@H](NC(=O)OCc1ccccc1)C(=O)O)c(C)n2C(=O)c1ccc(Cl)cc1`, the Drug release in the data set listed under Rattus norvegicus [1], in the data set listed under Rattus norvegicus [2], in the data set filed under Rattus norvegicus [3] and in the data set listed under Rattus norvegicus [4] was 0% throughout.
As for `CC(C)C[C@H](N)C(=O)Nc1nc(N)c2nc(-c3ccccc3)c(N)nc2n1`, the Drug release in the data set listed under Rattus norvegicus [1] is <5%; in the data set filed under Rattus norvegicus [2] it was <5%; in the data set filed under Rattus norvegicus [3], 0%; in the data set filed under Rattus norvegicus [4] it was 0%.
For the compound `COc1ccc2c(c1)c(CC(=O)N[C@@H](Cc1ccc(O)cc1)C(=O)O)c(C)n2C(=O)c1ccc(Cl)cc1`, the Drug release in the data set listed under Rattus norvegicus [1], in the data set filed under Rattus norvegicus [2], in the data set listed under Rattus norvegicus [3] and in the data set filed under Rattus norvegicus [4] was 0% each time.
For `CC(C)C[C@H](NC(=O)c1ccccc1)C(=O)O`, the Drug release in the data set filed under Rattus norvegicus [1], in the data set listed under Rattus norvegicus [2], in the data set filed under Rattus norvegicus [3] and in the data set filed under Rattus norvegicus [4] was 0% each time.
As for `COc1ccc2c(c1)c(CC(=O)N[C@@H](CC(C)C)C(=O)O)c(C)n2C(=O)c1ccc(Cl)cc1`, the Drug release in the data set listed under Rattus norvegicus [1], in the data set filed under Rattus norvegicus [2], in the data set listed under Rattus norvegicus [3] and in the data set filed under Rattus norvegicus [4] was 0% each time.
Regarding `O=C(O)CC[C@H](NC(=O)c1ccccc1)C(=O)O`, the Drug release in the data set filed under Rattus norvegicus [1], in the data set filed under Rattus norvegicus [2], in the data set filed under Rattus norvegicus [3] and in the data set filed under Rattus norvegicus [4] was 0% throughout.
For the compound `O=C(N[C@@H](Cc1ccccc1)C(=O)O)C1CCCN1C(=O)OCc1ccccc1` (some centres undefined) (Cbz-[ξP]-Phe-OH), the Drug release in the data set listed under Rattus norvegicus [1] worked out at 100%; in the data set filed under Rattus norvegicus [6], 100%; in the data set listed under Rattus norvegicus [2], 100%; in the data set filed under Rattus norvegicus [7], 100%; in the data set filed under Rattus norvegicus [3] it was 0%; in the data set listed under Rattus norvegicus [4] it was 0%.
Regarding `COc1ccc2cc(C(C)C(=O)N[C@H](C(=O)O)C(C)C)ccc2c1` (some centres undefined), the Drug release in the data set filed under Rattus norvegicus [1], in the data set listed under Rattus norvegicus [2], in the data set listed under Rattus norvegicus [3] and in the data set listed under Rattus norvegicus [4] was 0% throughout.
Consider `C[C@@H](NC(=O)C(Cc1ccccc1)NC(=O)OCc1ccccc1)C(=O)O` (some centres undefined), for which the Drug release turned out to be 100% in the data set listed under Rattus norvegicus [1]; 100% in the data set listed under Rattus norvegicus [6]; 100% in the data set filed under Rattus norvegicus [2]; 100% in the data set filed under Rattus norvegicus [7]; 0% in the data set listed under Rattus norvegicus [3]; 0% in the data set filed under Rattus norvegicus [4].
Take `CC(C)C[C@H](N)C(=O)Nc1ccc2ccccc2c1`: the Drug release in the data set listed under Rattus norvegicus [1] worked out at 100%; in the data set filed under Rattus norvegicus [6], 100%; in the data set filed under Rattus norvegicus [2] it was 100%; in the data set filed under Rattus norvegicus [7], 100%; in the data set filed under Rattus norvegicus [3], 0%; in the data set filed under Rattus norvegicus [4], 0%.
